The results in this text go back to ChEMBL document CHEMBL6083209, “Pyridazinone-based derivatives as anticancer agents endowed with anti-microbial activity: molecular design, synthesis, and biological investigation” (RSC Med Chem, 2024).

Structures are written as SMILES. Values after ≈ are worked out from the molar mass of the structure shown. Active and inactive are the calls of the source. The calls are words filed in the database; no cut-off is given here.

The test system of one test is SF-268. Briefly: Antiproliferative activity against human SF-268 cells assessed as growth inhibition incubated for 48 hrs by SRB method. Type of test: functional. In short, it runs like this:
(§1)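 NCI-60 five-dose screen at 0.01, 0.1, 1, 10 and 100 μM, triplicate wells per dose. Cells were in RPMI 1640 with 5% FBS and 2 mM L-glutamine, pre-grown 24 h and then treated for 48 h at 37 °C. Read-out was TCA fixation and SRB absorbance at 515 nm.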
(In SRB staining, fixed cells bind dye roughly in proportion to their protein.)

A further test concerns Candida albicans. The experiment in a line: Antimicrobial activity against Candida albicans ATCC 10231 by broth microdilution method.
For test [1], the system named is U-251. Briefly: Antiproliferative activity against human U-251 cells assessed as growth inhibition incubated for 48 hrs by SRB method. Type of test: functional. The method in brief: as §1
The subject of test [2] is SF-295. Briefly: Antiproliferative activity against human SF-295 cells assessed as growth inhibition at 10 uM incubated for 48 hrs by SRB method. Particulars: read-out: GI. The test is classed as functional. In short, it runs like this:
(§2)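 NCI-60 one-dose screen at 10 μM. Cells were grown in RPMI 1640 with 5% FBS and 2 mM L-glutamine and plated at 5000–40 000 cells/well for 24 h. Drug exposure was 48 h at 37 °C, 5% CO2. Cells were fixed with TCA, stained with 0.4% SRB and read at 515 nm. Growth is expressed as percent of untreated control and time-zero plates.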

Test [3] has as its system Staphylococcus aureus. Briefly: Antimicrobial activity against Staphylococcus aureus ATCC 29213 by broth microdilution method.
Another test concerns UACC-257. Briefly: Antiproliferative activity against human UACC-257 cells assessed as growth inhibition incubated for 48 hrs by SRB method. The test is classed as functional. The method in brief: as §1
A further test deals with Escherichia coli. The experiment in a line: Antimicrobial activity against Escherichia coli ATCC 25922 by broth microdilution method. (In general: Dilution methods test growth across graded concentrations, often in twofold steps.)
Test [4] relates to SF-295. Briefly: Antiproliferative activity against human SF-295 cells assessed as growth inhibition incubated for 48 hrs by SRB method. Type of test: functional. In short, it runs like this: as §1
Test [5] has as its system A549. The experiment in a line: Induction of cell cycle arrest in human A549 cells assessed as increase in cells at G0-G1 phase at GI50 concentration by flow cytometry analysis (reference value: 85.84%). Type of test: functional. In general terms: Flow cytometry measures light scatter and fluorescence of single cells or particles in a stream.
The subject of a further test is NCI-H522. Briefly: Antiproliferative activity against human NCI-H522 cells assessed as growth inhibition incubated for 48 hrs by SRB method. The test is classed as functional. In short, it runs like this: as §1
The next test concerns SK-MEL-2. The experiment in a line: Antiproliferative activity against human SK-MEL-2 cells assessed as growth inhibition at 10 uM incubated for 48 hrs by SRB method. Type of test: functional. Particulars: read-out: GI. The method in brief: as §2
Test [6] is described as follows: Upregulation of p53 gene expression in human A549 cells assessed as fold increase by qRT-PCR analysis. Type of test: functional. In short, it runs like this:
(§3)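 A549/ATCC cells treated, total RNA DNase-treated and checked by 260/280 ratio (1.8–2.1). Reverse transcription with oligo-dT and MuLV RT: 25 °C 10 min, 42 °C 1 h, 99 °C 5 min. qPCR of 40 cycles (95 °C 15 s, 55 °C 30 s, 72 °C 30 s) followed by melt curve. Relative expression by the 2−ΔΔCT method, mean ± SEM.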

For another test, the system named is OVCAR-8. The experiment in a line: Antiproliferative activity against human OVCAR-8 cells assessed as growth inhibition incubated for 48 hrs by SRB method. The test is classed as functional. The method in brief:
as §1

The subject of test [7] is A549. The experiment in a line: Induction of cell cycle arrest in human A549 cells assessed as increase in cells at G0-G1 phase at GI50 concentration by flow cytometry analysis (reference value: 85.46%). The test is classed as functional.
In test [8] the test system is UACC-62. The experiment in a line: Antiproliferative activity against human UACC-62 cells assessed as growth inhibition at 10 uM incubated for 48 hrs by SRB method. Particulars: read-out: GI. The test is classed as functional. In short, it runs like this:
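NCI-60 one-dose screen at 10 μM. Cells grown in RPMI 1640 with 5% FBS and 2 mM L-glutamine, plated at 5000–40 000 cells/well and preincubated 24 h at 37 °C, 5% CO2. Drug exposure 48 h. Fixed with TCA and stained with 0.4% SRB, absorbance read at 515 nm. Percent growth calculated against untreated control and time-zero plates.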

A further test deals with SNB-75. Briefly: Antiproliferative activity against human SNB-75 cells assessed as growth inhibition incubated for 48 hrs by SRB method. Type of test: functional. The method in brief:
as §1

The next test relates to SNB-19. The experiment in a line: Antiproliferative activity against human SNB-19 cells assessed as growth inhibition at 10 uM incubated for 48 hrs by SRB method. Type of test: functional. Particulars: read-out: GI. In short, it runs like this:
as §2

The test system of the next test is MDA-MB-231. Briefly: Antiproliferative activity against human MDA-MB-231 cells assessed as growth inhibition incubated for 48 hrs by SRB method. Particulars: MDA-MB-231, 48 h.
The test system of test [9] is A549. The experiment in a line: Induction of cell cycle arrest in human A549 cells assessed as decrease in cells at G2/M phase at GI50 concentration by flow cytometry analysis (reference value: 13.15 to 13.37%). Type of test: functional. More on the design: scale not given: the % may be the effect or the level left.
The subject of test [10] is A549. The experiment in a line: Induction of cell cycle arrest in human A549 cells assessed as increase in cells at G0-G1 phase at GI50 concentration by flow cytometry analysis (reference value: 85.41%). The test is classed as functional.
The next test relates to RXF 393. Briefly: Antiproliferative activity against human RXF 393 cells assessed as growth inhibition incubated for 48 hrs by SRB method. Type of test: functional. In short, it runs like this:
as §1

The test system of test [11] is U-251. The experiment in a line: Antiproliferative activity against human U-251 cells assessed as growth inhibition at 10 uM incubated for 48 hrs by SRB method. Type of test: functional. The following applies: read-out: GI. In short, it runs like this: as §2
Test [12] concerns A549. Briefly: Induction of cell cycle arrest in human A549 cells assessed as decrease in cells at S phase at GI50 concentration by flow cytometry analysis (reference value: 0.31 to 0.51%). Type of test: functional. On the set-up: scale not given: the % may be the effect or the level left.
Test [13] has as its system UACC-62. The experiment in a line: Antiproliferative activity against human UACC-62 cells assessed as growth inhibition incubated for 48 hrs by SRB method. Type of test: functional. In short, it runs like this:
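NCI-60 five-dose screen at 0.01, 0.1, 1, 10 and 100 μM, triplicate wells per dose. Cells grown in RPMI 1640/5% FBS, preincubated 24 h, then exposed 48 h at 37 °C. TCA fixation, SRB stain, A515.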

Another test concerns Hs-578T. The experiment in a line: Antiproliferative activity against human Hs-578T cells assessed as growth inhibition incubated for 48 hrs by SRB method.
The next test concerns HOP-62. Briefly: Antiproliferative activity against human HOP-62 cells assessed as growth inhibition at 10 uM incubated for 48 hrs by SRB method. Particulars: read-out: GI. The test is classed as functional. In short, it runs like this:
as §2

A short description of test [14]: Upregulation of Bax gene expression in human A549 cells assessed as fold increase by qRT-PCR analysis. Type of test: functional. The method in brief: as §3
Test [15] concerns A549. Briefly: Downregulation of Bcl-2 gene expression in human A549 cells by qRT-PCR analysis. Type of test: functional, cell-based. The method in brief: as §3
For the next test, the system named is HOP-92. The experiment in a line: Antiproliferative activity against human HOP-92 cells assessed as growth inhibition incubated for 48 hrs by SRB method. The test is classed as functional. The method in brief: as §1
Test [16] has as its system Staphylococcus aureus. Briefly: Antimicrobial activity against Staphylococcus aureus NCTC 8325 incubated for 45 mins. Type of test: functional. The following applies: NCTC 8325, 0.75 h.

As for `O=C(NC(=S)Nc1ccc(-c2ccc(=O)[nH]n2)cc1)c1cccc(Cl)c1`, the GI50 (as a rule, the concentration that inhibits growth by half) with SF-268 amounted to 6.91 µM; in the test on U-251 [1], 6.94 µM; with UACC-257, 5.59 µM; with SF-295 [4], 7.23 µM; in the test on NCI-H522, 4.55 µM; with OVCAR-8, 6.24 µM. In addition, the GI50 in the test with SNB-75 came out at 3.92 µM; with MDA-MB-231 it was 6.83 µM; in the test on RXF 393, 6.6 µM; in the test with UACC-62 [13], 4.07 µM; in the test with Hs-578T, 5.8 µM; in the test with HOP-92, 3.18 µM. Moreover, the MIC (usually the lowest concentration that inhibits growth of the organism) against Candida albicans is 512 µg/mL (≈ 1330 µM); against Staphylococcus aureus [3], 512 µg/mL (≈ 1330 µM); in the test on Escherichia coli it was more than 1020 µg/mL. Also, the inhibition of growth at 10 µM in the test on SF-295 [2] turned out to be 93%; in the test with SK-MEL-2, 98%; in the test with UACC-62 [8] it was 91%; in the test with SNB-19 it was 91.2%; in the test on U-251 [11] it was 96.1%; in the test with HOP-62 it was 94.6%. Moreover, the Activity with A549 [5] is on record as 89.87%; in the test on A549 [7] it was 89.51%; in the test with A549 [9], 8.95%; with A549 [10], 90.86%; in the test on A549 [12] it was 0.19%. Moreover, the “fold change (FC)” value in [6] and in test [14] was 3 in each case. Also, the result with A549 [15] was Active.
Consider `CNC(=O)c1cc(Oc2ccc(NC(=O)Nc3ccc(Cl)c(C(F)(F)F)c3)cc2)ccn1` [SORAFENIB], for which the MIC in the test on Candida albicans was more than 128 µg/mL; against Staphylococcus aureus [3], 4 µg/mL (≈ 8.61 µM); with Escherichia coli, 1 µg/mL (≈ 2.15 µM); against Staphylococcus aureus [16] it was 3 µg/mL (≈ 6.45 µM).
